Source: ChEMBL document CHEMBL5260797, “N-(1-Benzyl-3,5-dimethyl-1H-pyrazol-4-yl)benzamides: Antiproliferative Activity and Effects on mTORC1 and Autophagy” (ACS Med Chem Lett, 2017)
Converted amounts (≈) assume the structure as drawn. The source made the active and inactive calls. The rule behind the calls is not given here.

Columns and labels:
MIA PaCa-2 = assay: Antiproliferative activity against human MIA PaCa-2 cells assessed as cell viability measured after 72 hrs by MTT assay; format: functional, cell-based; settings: MIA PaCa-2, 72 h
How it was run: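 MIA PaCa-2 pancreatic cancer cells; EC50 values determined in triplicate.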

[1] = Metabolic stability in mouse plasma assessed as parent compound remaining measured after 6 hrs by LC-MS/MS analysis; format: ADME, cell-free; settings: read-out: Stability
[2] = Metabolic stability in human plasma assessed as parent compound remaining measured after 6 hrs by LC-MS/MS analysis; format: ADME, cell-free; settings: read-out: Stability
[3] = Thermodynamic aqueous solubility of the compound at pH 7.4 measured after 48 hrs by UV-spectrometry method; format: physicochemical; settings: read-out: Therm_solubility
[4] = Cytotoxicity against human ARPE-19 cells assessed as cell viability measured after 72 hrs by MTT assay; format: toxicity, cell-based
ARPE-19 [5] = assay: Induction of autophagy in human ARPE-19 cells assessed as increase in LC3-2 conversion at 10 uM measured after 4 hrs by Western blot analysis; format: functional, cell-based
How it was run: (§1)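 ARPE-19 cells treated 4 h in complete medium without starvation with increasing concentrations (10, 25, 50 μM) or DMSO. LC3 detected by Western blot; LC3-II/actin ratio expressed as fold increase over DMSO control, n = 3.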

ARPE-19 [6] = assay: Induction of autophagy in human ARPE-19 cells assessed as increase in LC3-labeled punctae at 25 uM measured after 4 hrs by immunofluorescence analysis relative to control; format: functional, cell-based
How it was run: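 ARPE-19 cells treated 4 h at 25 μM in complete medium without starvation, or with DMSO. LC3 punctae detected by immunofluorescence, with CD63 as late endosomal/lysosomal marker.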

ARPE-19 [7] = assay: Induction of autophagy in human ARPE-19 cells assessed as fold increase in LC3 turnover at 50 uM measured after 4 hrs by Western blot analysis; format: functional
How it was run: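 ARPE-19 human retinal pigment epithelial cells exposed 4 h to compound or DMSO in complete medium without starvation. LC3 conversion read by Western blot as LC3-II/actin ratio and expressed as fold increase over DMSO control, n = 3.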

ARPE-19 [8] = assay: Induction of autophagy in human ARPE-19 cells assessed as increase in LC3-2 conversion at 25 to 50 uM measured after 4 hrs by Western blot analysis; format: functional, cell-based; settings: dose 25-50 µM; how it was run: as §1
ARPE-19 [9] = assay: Induction of autophagy in human ARPE-19 cells assessed as increase in LC3-2 conversion measured after 4 hrs by Western blot analysis; format: functional, cell-based; settings: dose 25-50 µM; how it was run: as §1
ARPE-19 [10] = assay: Reduction in autophagic flux in human ARPE-19 cells at 25 uM incubated for 4 hrs in complete medium in presence of bafilomycin; format: functional, cell-based
How it was run: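 ARPE-19 cells in full medium with 100 nM bafilomycin plus compound or DMSO. Autophagic flux read as LC3-II by Western blot.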

mTORC1 (Homo sapiens) [11] = biological target: T1, mTORC1 (Homo sapiens) (UniProt P42345+Q8N122+Q9BVC4); assay: Inhibition of mTORC1 in human ARPE19 cells at 10 to 50 uM measured after 4 hrs by Western blot analysis related to control; format: cell-based; settings: ARPE-19, dose 10-50 µM
How it was run: (§2)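 ARPE-19 cells treated 4 h without starvation with increasing concentrations or DMSO. Basal mTORC1 activity measured by Western blot as phosphorylated P70/total P70, with DMSO set to 100%.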

mTORC1 (Homo sapiens) [12] = biological target: T1, mTORC1 (Homo sapiens); assay: Inhibition of mTORC1 in human ARPE19 cells measured after 4 hrs by Western blot analysis; format: cell-based; settings: ARPE-19, dose 10-50 µM; how it was run: as §2
mTORC1 (Homo sapiens) [13] = biological target: T1, mTORC1 (Homo sapiens); assay: Inhibition of mTORC1 in human ARPE19 cells assessed as decrease in P70/total P70 phosphorylation level at 10 uM measured after 4 hrs by Western blot analysis; format: cell-based; settings: ARPE-19; how it was run: as §2
ARPE-19 [14] = assay: Induction of autophagy in human ARPE-19 cells assessed as LC3 level at 25 uM measured after 4 hrs under starvation/refeed condition by immunofluorescence analysis; format: functional, cell-based
How it was run: (§3)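 ARPE-19 cells starved 4 h in EBSS, then refed 1 h in complete medium containing 25 μM compound or DMSO. LC3 punctae imaged by immunofluorescence, with CD63 co-stain.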

ARPE-19 [15] = assay: Induction of autophagy in human ARPE-19 cells assessed as LC3 accumulation at 25 to 50 uM measured after 4 hrs under refeed condition by immunofluorescence analysis; format: functional, cell-based; settings: dose 25-50 µM
ARPE-19 [16] = assay: Induction of autophagy in human ARPE-19 cells assessed fold increase in LC3 turnover at 10 uM pretreated measured after 1 hr under refeed condition by Westernblot analysis; format: functional
How it was run: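 ARPE-19 cells pretreated 30 min with 10 μM compound or DMSO, starved 4 h in EBSS, then refed 1 h in complete medium with compound or DMSO. LC3-II/actin quantified by Western blot and expressed as fold increase over DMSO control, n = 3.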

ARPE-19 [17] = assay: Induction of autophagy in human ARPE-19 cells assessed as appearance of LC3 non-uniformed shapes at 25 uM pretreated for 30 mins with cells followed by incubation for 4 hrs under starvation condition by immunofluorescence analysis; format: functional, cell-based; settings: time 4.5 hrs
How it was run: (§4)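 ARPE-19 cells starved 4 h in EBSS with 25 μM compound or DMSO. LC3-labeled structures imaged by immunofluorescence, with CD63 as late endosomal/lysosomal marker.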

ARPE-19 [18] = assay: Induction of autophagy in human ARPE-19 cells assessed as LC3 enlarged structures at 25 uM pretreated for 30 mins with cells followed by incubation for 4 hrs under starvation condition by immunofluorescence analysis; format: functional, cell-based; settings: time 4.5 hrs; how it was run: as §4
ARPE-19 [19] = assay: Induction of autophagy in human ARPE-19 cells assessed as decrease in LC3-2/actin ratio at 10 uM pretreated for 30 mins with cells followed by incubation for 4 hrs under starvation condition by Western blot analysis; format: functional, cell-based; settings: time 4.5 hrs
How it was run: (§5)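 ARPE-19 cells pretreated 30 min at 10 μM (or DMSO). Then 4 h with compound in EBSS starvation medium, or in EBSS with 100 nM bafilomycin. LC3-II/actin quantified by Western blot as fold of DMSO control, n = 3.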

ARPE-19 [20] = assay: Induction of autophagy in human ARPE-19 cells assessed as decrease in LC3-2/actin ratio at 10 uM pretreated for 30 mins with cells followed by incubation for 4 hrs under starvation condition in presence of bafilomycin by Western blot analysis; format: functional, cell-based; settings: time 4.5 hrs; how it was run: as §5
[21] = Metabolic stability in mouse plasma assessed as parent compound remaining measured after 24 hrs by LC-MS/MS analysis; format: ADME, cell-free; settings: read-out: Stability
[22] = Metabolic stability in human plasma assessed as parent compound remaining measured after 24 hrs by LC-MS/MS analysis; format: ADME, cell-free; settings: read-out: Stability
mTORC1 (Homo sapiens) [23] = biological target: T1, mTORC1 (Homo sapiens); assay: Inhibition of mTORC1 reactivation in human ARPE-19 cells assessed as reduction of 4E-BP1 phosphorylation at 10 uM preincubated for 4 hrs under starvation/refeed condition measured after 1 hr in complete medium by Western blot analysis; format: cell-based; settings: time 5.0 hrs
How it was run: (§6)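 ARPE-19 cells starved 4 h in EBSS, then refed 1 h in complete medium with 10 μM compound or DMSO. mTORC1 reactivation read by Western blot as phosphorylation of P70 and 4EBP1.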

mTORC1 (Homo sapiens) [24] = biological target: T1, mTORC1 (Homo sapiens); assay: Inhibition of mTORC1 reactivation in human ARPE-19 cells assessed as reduction of P70 phosphorylation at 10 uM preincubated for 4 hrs under starvation/refeed condition measured after 1 hr in complete medium by Western blot analysis; format: cell-based; settings: time 5.0 hrs; how it was run: as §6
ARPE-19 [25] = assay: Induction of autophagy in human ARPE-19 cells assessed as appearance of abnormal punctae at 25 uM measured after 1 hr under starvation/refeed condition by immunofluorescence analysis; format: functional, cell-based; how it was run: as §3
mTORC1 (Homo sapiens) [26] = biological target: T1, mTORC1 (Homo sapiens); assay: Inhibition of mTORC1 reactivation in human ARPE-19 cells at 25 to 50 uM preincubated for 4 hrs under starvation/refeed condition measured after 1 hr in complete medium by Western blot analysis; format: cell-based; settings: dose 25-50 µM, time 5.0 hrs
ARPE-19 [27] = assay: Inhibition of autophagy in human ARPE-19 cells assessed as fold decrease in LC3 turnover at 10 uM pretreated for 30 mins with cells followed by incubation for 4 hrs under starvation condition by Western blot analysis; settings: time 4.5 hrs

T1 sequence (Q8N122 whole entry, looked up, other chains not shown): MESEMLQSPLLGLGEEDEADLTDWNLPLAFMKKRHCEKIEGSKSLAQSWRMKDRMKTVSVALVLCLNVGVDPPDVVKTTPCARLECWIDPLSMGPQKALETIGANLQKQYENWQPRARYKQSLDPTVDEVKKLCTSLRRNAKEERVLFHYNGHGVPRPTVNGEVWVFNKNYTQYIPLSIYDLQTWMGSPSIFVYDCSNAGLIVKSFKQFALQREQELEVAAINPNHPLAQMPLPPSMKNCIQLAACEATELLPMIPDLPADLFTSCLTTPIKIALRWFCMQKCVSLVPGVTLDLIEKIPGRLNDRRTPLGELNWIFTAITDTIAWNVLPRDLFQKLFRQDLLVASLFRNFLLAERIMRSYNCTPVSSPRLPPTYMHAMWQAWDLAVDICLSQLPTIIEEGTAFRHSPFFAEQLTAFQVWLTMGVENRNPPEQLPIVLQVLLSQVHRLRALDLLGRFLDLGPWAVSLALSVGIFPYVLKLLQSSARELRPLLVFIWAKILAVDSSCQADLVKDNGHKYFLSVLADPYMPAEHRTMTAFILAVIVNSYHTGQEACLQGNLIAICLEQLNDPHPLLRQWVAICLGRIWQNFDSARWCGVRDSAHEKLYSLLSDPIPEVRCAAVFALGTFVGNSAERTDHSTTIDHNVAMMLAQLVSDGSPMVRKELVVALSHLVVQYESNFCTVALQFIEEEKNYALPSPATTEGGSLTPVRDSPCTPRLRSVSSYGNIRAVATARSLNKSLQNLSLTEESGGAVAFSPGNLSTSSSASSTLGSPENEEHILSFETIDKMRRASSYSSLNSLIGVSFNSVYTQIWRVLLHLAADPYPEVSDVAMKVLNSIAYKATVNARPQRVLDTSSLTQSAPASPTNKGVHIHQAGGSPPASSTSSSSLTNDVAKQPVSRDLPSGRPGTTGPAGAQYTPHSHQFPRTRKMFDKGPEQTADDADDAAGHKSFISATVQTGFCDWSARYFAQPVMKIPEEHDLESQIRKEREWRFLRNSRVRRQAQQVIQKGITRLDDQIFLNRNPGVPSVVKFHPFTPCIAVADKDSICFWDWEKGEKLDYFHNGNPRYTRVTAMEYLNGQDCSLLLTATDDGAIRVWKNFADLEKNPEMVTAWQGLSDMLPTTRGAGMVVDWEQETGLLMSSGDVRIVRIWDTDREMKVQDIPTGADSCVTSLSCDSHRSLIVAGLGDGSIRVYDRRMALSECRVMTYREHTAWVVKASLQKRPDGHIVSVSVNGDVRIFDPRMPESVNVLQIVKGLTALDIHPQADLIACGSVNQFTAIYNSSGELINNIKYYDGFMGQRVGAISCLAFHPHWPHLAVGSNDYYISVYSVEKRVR
T1 sequence (Q9BVC4 whole entry, looked up, other chains not shown): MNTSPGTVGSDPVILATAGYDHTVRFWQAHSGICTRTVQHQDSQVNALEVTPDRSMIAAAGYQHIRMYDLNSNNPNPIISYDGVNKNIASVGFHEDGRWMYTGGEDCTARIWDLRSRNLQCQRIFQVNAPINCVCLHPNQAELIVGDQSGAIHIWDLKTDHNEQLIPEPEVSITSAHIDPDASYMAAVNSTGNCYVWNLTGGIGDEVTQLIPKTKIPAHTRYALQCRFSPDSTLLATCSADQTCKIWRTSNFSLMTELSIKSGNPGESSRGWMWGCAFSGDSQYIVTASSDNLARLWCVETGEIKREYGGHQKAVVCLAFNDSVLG

## CNC(=O)c1cccc(Cn2nc(C)c(NC(=O)c3ccc(COc4ccc(C(F)(F)F)cc4C)cc3)c2C)c1
MIA PaCa-2
  EC50: 0.62 µM
[1]
  remaining at 6 h: 88%
[2]
  remaining at 6 h: 98%
[3]
  solubility thermodynamic at 48 h: 166 µM (≈ 91.4 µg/mL)
[4]
  EC50 at 72 h: 7.1 µM
ARPE-19 [5]
  Activity: Active
ARPE-19 [6]
  Activity: Active
ARPE-19 [7]
  fold change (FC): 3.3
ARPE-19 [8]
  Activity: Active
ARPE-19 [9]
  Activity: Dose-Dependent Effect
ARPE-19 [10]
  Activity: inactive
mTORC1 (Homo sapiens) [11]
  inhibition: 78%
mTORC1 (Homo sapiens) [12]
  inhibition: Dose-Dependent Effect
mTORC1 (Homo sapiens) [13]
  inhibition: Active
ARPE-19 [14]
  Activity: Active
ARPE-19 [15]
  Activity: Active
ARPE-19 [16]
  fold change (FC): 1.7
ARPE-19 [17]
  Activity: Active
ARPE-19 [18]
  Activity: Active
ARPE-19 [19]
  Activity: Active
ARPE-19 [20]
  Activity: inactive
[21]
  remaining at 24 h: 93%
[22]
  remaining at 24 h: 100%
mTORC1 (Homo sapiens) [23]
  Activity: Active
mTORC1 (Homo sapiens) [24]
  Activity: Active
ARPE-19 [25]
  Activity: Active
mTORC1 (Homo sapiens) [26]
  Activity: Active
ARPE-19 [27]
  fold change (FC): 1.7
